Shown are actives, neighbours in structure and some others; about 5.6% of the full set was active somewhere.
UPR CHOP act – activators of apoptotic CHOP UPR arm, primary screen, cell-based, CHO-CHOP luciferase reporter, luminescence, uHTS; UPR activation; percent of tunicamycin response over DMSO baseline; activation, % at 10 µM; hit rate 0.34% among 330,000; AID 449763, 2010;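 active = at 10 µM dose, activation of 40% or more, normalized to positive control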;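 note: 100% = tunicamycin at 10 µg/mL and 0% = DMSO alone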
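measured by = luciferase luminescence | assay system = CHO-CHOP cells, stable luciferase reporter of PERK-eIF2a-CHOP signalling | amount = 500 reporter cells seeded per well | timing = 6 h compound exposure at 37 °C after overnight seeding | controls = positive tunicamycin 10 µg/mL, negative DMSO alone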
CHOP inh – inhibitors of CHOP promoter induction, primary screen, cell-based, unfolded protein response, luciferase reporter; CHO-K1 CHOP-promoter luciferase, tunicamycin-induced, 15-18 h; inhibition, % at 10 µM; hit rate 3.8% among 220,000; AID 2732, 2010;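 active = compounds that reduced the stress-induced luciferase reporter signal by more than about 70% of percent inhibition, limit read from the data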;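 note: 0% = tunicamycin plus vehicle and 100% = wells without tunicamycin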
MPTP inh – mitochondrial permeability transition pore inhibitors, primary screen, biochemical, isolated mouse mitochondria, absorbance. Ca2+ swelling absorbance, 30 min. inhibition, % at 10 µM. hit rate 1.4% among 360,000;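 active = inhibition of 50% or more, scaled per plate between neutral and stimulator controls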;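 note: 0% = DMSO wells given calcium and 100% = 1 mM EGTA wells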
XBP1 UPR activ – activators of adaptive XBP1 UPR arm, primary screen, cell-based, CHO-XBP1 luciferase reporter, luminescence, uHTS; IRE1-XBP1 UPR activation; percent of tunicamycin response, DMSO as zero; AID 463104, 2010; hit rate 0.33% among 330,000; activation, % at 20 µM;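 active = versus positive control, 20 µM dose yields 30% or more activation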;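 note: 100% = tunicamycin at 10 µg/mL and 0% = DMSO only wells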
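Material: CHO-XBP1 cells stably carrying IRE1-XBP1-driven luciferase reporter / Amount: 1000 cells per well / Compound: 20 µM, 1% DMSO / Times: 6 h treatment, 37 °C / Detection: luciferase luminescence / Measure: % activation of reporter signal versus tunicamycin and DMSO controls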
aDG glyco up – activators of alpha-DG glycosylation, primary screen, uHTS, Pro5-aDG cells, AlphaScreen. hit rate 0.22% among 360,000. AID 624168, 2012. alpha-DG glycosylation AlphaScreen (IIH6); 0% Pro5, 100% B10-LARGE cell signal. activation, % at 10 µM;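 active = activation of at least 8% versus controls, or a plate z-score of at least 8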;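 note: Pro5 are CHO cells carrying HIG-tagged alpha-DG that lacks glycosylation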
NR3A LBD binder – binders of NR3A ligand-binding domain, primary screen, biophysical, differential scanning fluorimetry, uHTS. AID 1259313, 2017. hit rate 2.5% among 340,000. Glutamate receptor ionotropic, NMDA 3A (GRIN3A) ligand-binding domain. NR3A LBD differential scanning fluorimetry, Tm shift; 0% = protein alone, 100% = glycine-bound protein. Tm shift relative to glycine control, % at 25 µM;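 active = melting temperature shift of at least 10% of the positive control shift, at one fixed dose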
* hit, by the source's call; . = not tested or not shown.

SMILES | UPR CHOP act | CHOP inh | MPTP inh | XBP1 UPR activ | aDG glyco up | NR3A LBD binder
CCOC(=O)/C=C/[C@H]1CCc2cccc(Cl)c2O1 | -1 | . | 0 | -1 | 0 | 15*
COC(=O)c1ccccc1S(=O)(=O)N1CCC(C(=O)NCc2ccccn2)CC1 | . | . | 0 | . | 0 | .
CCO[C@H]1OC(C(N)=O)=C[C@@H](C2CC2)[C@@H]1CCCO | 3 | . | . | -1 | . | -2
Cc1ccsc1/C=N/Nc1cccc(C(=O)O)c1 | -10 | 89* | -2 | -9 | 0 | 20*
COc1ccc(NC(=O)CSc2nc(N)cc(=O)[nH]2)cc1S(=O)(=O)N1CCCCC1 | 1 | . | 1 | 0 | 0 | 2
CC(C)NC(=O)Nc1cccc2c1O[C@H](CN(C)C(=O)NC1CCCCC1)[C@H](C)CN([C@H](C)CO)C2=O | -1 | . | -1 | -2 | 0 | -4
O=C(Nc1ccc(NC(=O)C2CC2)cc1)c1cccs1 | 2 | . | 0 | -3 | 0 | 17*
CC(O)c1cccc(NC(=O)Nc2cccc(NC(=O)Nc3cccc(C(C)O)c3)c2)c1 (stereo not given) | 0 | . | 0 | -4 | 0 | 27*
CC(=O)Nc1ccc(S(=O)(=O)N(C)CC(=O)Nc2nc3ccccc3[nH]2)cc1 | 1 | . | -1 | 1 | 0 | -4
COc1ccc(CC(=O)N(C)Cc2ccc(C(C)(C)C)cc2)cc1S(=O)(=O)N1CCOCC1 | 1 | . | 0 | -4 | 0 | 11*
CC(CC(=O)NNC(=O)c1ccncc1)c1ccccc1 (stereo not given) | -1 | . | -1 | -1 | 0 | -1
CCC(=O)OCCNc1cc(Sc2nc3ccccc3s2)c2nonc2c1[N+](=O)[O-] | -9 | 113* | 5 | -7 | 0 | -21
Oc1ccc2ccccc2c1C=Nc1ccc(Cl)cn1 | 0 | -7 | 2 | -3 | 0 | -2
COC(=O)c1c(C)[nH]c(C(=O)COC(=O)Cn2cc(C(F)(F)F)ccc2=O)c1C | -2 | . | 0 | 2 | 0 | -1
O=C(N/N=C/c1cccc(O)c1)c1ccc(NC(=O)c2cccc([N+](=O)[O-])c2)cc1 | 0 | 5 | 2 | 2 | 0 | 27*
Cc1ccc2c(COC(=O)C3CSC4(C)CCC(=O)N34)cc(=O)oc2c1C (stereo not given) | -1 | . | -1 | -1 | 0 | 1
O=C(CNC(=O)c1ccccc1F)NCCOc1ccccc1Cl | 0 | 50 | 0 | 3 | -1 | 1
CCN1C(=O)C(=O)N(CC(=O)Nc2cccc(C(F)(F)F)c2)C1=O | -1 | . | -1 | 0 | 0 | -13
Cc1ccc(S(=O)(=O)NN=C2CCC(C(C)(C)C)CC2)cc1[N+](=O)[O-] (stereo not given) | -2 | 45 | 11 | -4 | 0 | -1
O=C(Cn1nnc(-c2ccccc2Cl)n1)N/N=C/c1ccc2c(c1)OCO2 | -1 | 76* | 0 | -1 | 0 | 0
COc1ccc(NC2c3ccccc3C(=O)N2Cc2ccco2)cc1OC (stereo not given) | 0 | 0 | 0 | -1 | 0 | -2
NC1CCN(c2nc3c(cc2F)c(=O)c(C(=O)O)cn3-c2ccc(F)cc2F)C1 (stereo not given) | -8 | . | -1 | -5 | 0 | -1
COc1ccc(C2CC(c3ccccc3Br)=NN2c2ccc(S(N)(=O)=O)cc2)cc1 (stereo not given) | 1 | . | 1 | 5 | 0 | 14*
O=C(Nc1ccn(Cc2ccccc2F)n1)c1ccc(COc2ccccc2Cl)cc1 | 1 | 74* | 0 | 3 | 2 | -4
O=C(N/N=C/c1ccc(Cl)cc1)c1cc2c(s1)-c1ccccc1CC2 | -1 | 58 | 1 | -1 | 0 | 12*
SMILES | UPR CHOP act | CHOP inh | MPTP inh | XBP1 UPR activ | aDG glyco up | NR3A LBD binder
C[C@H](CO)N1C[C@H](C)[C@H](CN(C)C(=O)Cc2ccncc2)Oc2ncc(Br)cc2C1=O | . | . | 0 | . | 0 | .
CCOc1ccc(NC(=O)Nc2cc(C(=O)O)ccc2N2CC3CC(C2)c2cccc(=O)n2C3)cc1 (stereo not given) | 1 | . | -1 | -3 | 0 | 11*
CCOC(=O)CSc1nc2ccc(NC(C)=O)cc2s1 | 1 | 90* | -2 | -1 | 0 | -2
C/C(=N\Nc1ccccn1)c1ccc(S(=O)(=O)NCc2ccco2)cc1 | 1 | 41 | -2 | 2 | 0 | -1
O=C(CCc1ccccc1)N/N=C\c1cc2c(cc1Br)OCO2 | 3 | . | -1 | -7 | 1 | -1
C=CCn1c(COc2ccc(Cl)cc2)nnc1SCC(=O)N/N=C/c1cccc(O)c1 | 1 | 21 | 1 | 2 | 0 | -19
Cc1ccc(C(=O)N2N=C(CC(C)C)CC2(O)C(F)(F)F)o1 (stereo not given) | -2 | 1 | 2 | -6 | 0 | 0
COc1cc(/C=C2\SC(=S)N(Nc3ccccc3)C2=O)cc(OC)c1OC | 3 | 38 | -1 | -3 | 0 | -9
O=C(/C=C/c1ccc2c(c1)OCO2)Nc1nc2ccccc2s1 | 8 | -81 | 4 | 5 | 0 | 14*
CCOC(=O)c1ccccc1NC(=O)Cn1c(=O)n(Cc2ccccc2)c(=O)c2c(C)c(C)sc21 | 3 | 37 | 15 | 1 | 0 | 2
O=C(CSc1ccc2ccccc2c1)Nc1ccc(S(=O)(=O)Nc2nccs2)cc1 | 0 | 29 | 1 | 0 | 0 | 13*
O=C(Nc1cccc(NC(=O)c2cccs2)c1)c1ccc(Br)cc1 | 2 | . | 0 | -3 | 0 | 13*
CCc1nc2ccccc2c(C(=O)OCC(=O)Nc2ccc(S(=O)(=O)N3CCOCC3)cc2)c1C | -1 | 74* | -2 | -2 | 1 | 3
Cc1ccc(C(=O)c2cccc(N)c2)cc1C | -7 | 79* | 2 | -6 | 0 | 1
COc1cccc(NC(=O)C(=O)N/N=C/c2cc(C)n(-c3ccc(Cl)c(Cl)c3)c2C)c1 | 3 | 78* | 2 | 3 | 0 | 1
CN(CC(=O)Nc1ccc(F)c(F)c1F)c1cnccn1 | 0 | 74* | . | -2 | . | .
COc1cc(-c2nc(-c3ccc4c(c3)-c3ccccc3S4(=O)=O)c(-c3ccccc3)[nH]2)cc(OC)c1O | 21 | 92* | -1 | 13 | -1 | 7
COc1ccc(C2(C(=O)O)CCCC2)cc1 | 1 | 19 | -2 | -2 | 0 | 11*
Nc1c(C(O)(C(F)(F)F)C(F)(F)F)cc(C(O)(C(F)(F)F)C(F)(F)F)c2ccccc12 | 5 | 95* | 0 | -1 | 0 | 8
Cc1cc(C)n2c(SCC(=O)N(C)C3CCCCC3)nnc2n1 | 1 | 7 | 0 | -2 | 0 | -3

High-throughput results as filed in PubChem.
